High-throughput results as filed in PubChem BioAssay.
CHT PAM – allosteric activators of human choline transporter CHT. Q9GZV3. CHT-expressing cells, membrane potential dye, choline EC20; active compounds read high; LV-AA mutant CHT in HEK293 cells. B-score at 10 µM. hit rate 0.49% among 310,000. AID 488977;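 active = initial fluorescence not abnormally high and integrated response B-score, plate-corrected, over 3 SD above library mean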
Target sequence (Q9GZV3 whole entry, looked up): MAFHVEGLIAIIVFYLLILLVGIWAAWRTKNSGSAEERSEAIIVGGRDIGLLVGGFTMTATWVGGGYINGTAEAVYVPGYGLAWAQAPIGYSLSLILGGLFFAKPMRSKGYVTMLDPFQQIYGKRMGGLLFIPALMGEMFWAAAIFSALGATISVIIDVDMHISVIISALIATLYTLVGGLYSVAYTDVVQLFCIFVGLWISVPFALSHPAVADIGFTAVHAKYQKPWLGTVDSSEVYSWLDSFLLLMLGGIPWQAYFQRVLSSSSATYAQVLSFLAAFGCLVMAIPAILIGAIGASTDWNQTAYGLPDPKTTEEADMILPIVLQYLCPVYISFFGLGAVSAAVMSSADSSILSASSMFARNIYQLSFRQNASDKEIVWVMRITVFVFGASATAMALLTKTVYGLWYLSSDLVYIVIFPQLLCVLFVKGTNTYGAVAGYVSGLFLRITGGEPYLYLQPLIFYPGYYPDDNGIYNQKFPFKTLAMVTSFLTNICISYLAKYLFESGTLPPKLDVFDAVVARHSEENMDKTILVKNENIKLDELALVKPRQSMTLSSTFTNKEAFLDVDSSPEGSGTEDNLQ
CHT inh – inhibitors of human choline transporter CHT | hit rate 0.86% among 310,000 | B-score at 10 µM | AID 488975 | Q9GZV3 | CHT-expressing cells, membrane potential dye, choline response; active compounds read low;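 active = B-score over 3 SD under the library average, and starting fluorescence ratio not unusually high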;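 note: choline stimulus applied at its EC90 after an EC20 pre-addition; B-score computed on integrated fluorescence ratio after choline addition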
ANO1 activ – activates or potentiates the mouse TMEM16A chloride channel | Q8BHY3 | HEK293 TMEM16A/YFP-H148Q/I152L, iodide quench fluorescence; active compounds read low | B-score at 10 µM | hit rate 0.3% among 340,000 | AID 623877;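 active = fluorescence-ratio B-score plate-corrected deviation score at least 3 library SD below zero, with starting fluorescence score within 5 deviations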;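 note: channel opened by trigger with iodide after compound preincubation; score built on the fluorescence ratio of max minus min over baseline; more negative score means more quench and so TMEM16A activation or potentiation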
VIM-2 inh – inhibitors of Pseudomonas aeruginosa VIM-2 metallo-beta-lactamase | hit rate 0.89% among 290,000 | inhibition, % at 5.6 µM | purified VIM-2, nitrocefin hydrolysis, epi-absorbance fluorescence;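 active = inhibition above the mean of all tested compounds plus 3 SD, cutoff set per screening run, cut at about 7.5% in these data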;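 note: red hydrolysis product quenches plate fluorescence so inhibitors raise well fluorescence; 0% = enzyme with DMSO and 100% = DMSO without enzyme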
TMEM16A inh – inhibitors of mouse TMEM16A calcium-activated chloride channel; HEK293 TMEM16A/YFP iodide influx fluorescence, ionomycin; normalized B-score (activity score, 25-100; higher = stronger inhibition) at 10 µM; hit rate 1.2% among 310,000; AID 588511;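 active = ratio plate-corrected score three or more library SD toward inhibition, starting fluorescence score within five deviations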;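 note: score derived from kinetic fluorescence span divided by baseline fluorescence per well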
IMP-1 inh – inhibitors of Pseudomonas aeruginosa IMP-1 metallo-beta-lactamase | purified IMP-1, nitrocefin hydrolysis, epi-absorbance fluorescence | inhibition, % at 5.6 µM | hit rate 0.45% among 290,000 | AID 1556;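 active = inhibition above the mean plus 3 SD of all compounds in the same screening run, cut at about 4.5% in these data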;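 note: 0% = IMP-1 with DMSO and 100% = DMSO wells lacking enzyme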
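Material – recombinant IMP-1 enzyme, purified · Amount – IMP-1 0.2 nM before substrate addition · Medium – HEPES buffer pH 7.1 with ZnSO4 and Brij 35 · Timing – 25 °C, 15 min preincubation, 25 min reaction · Measured by – plate fluorescence quenching by hydrolysis product, ex 480/em 530 nm · Read-out – percent enzyme inhibition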
CHT act confirm – confirmation of human choline transporter (CHT) activators; shares compounds with CHT PAM; CHT-expressing cells, membrane potential dye fluorescence (FDSS); % of choline EC20–EC90 response window; HEK293 expressing CHT LV-AA mutant; choline added at its EC20; activation, % at 10 µM; hit rate 91% among 2,500;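 active = primary screen active, with duplicate mean activation above negative control mean plus 3 SD, cut at about 11% in these data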
HEK293 MP dye – CHT activator counter-screen hit in parental HEK293 cells. shares compounds with CHT PAM. membrane potential dye fluorescence (FDSS); measured after EC20 choline addition. ratio readout change at 10 µM, hits read low. hit rate 62% among 2,500. AID 623908;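 active = duplicate-averaged ratio beyond 3 SD from buffer wells, up or down, though filed actives are nearly all decreases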
Active calls of the source: *; i = inactive; . = no result shown; ! = a repeat was not active. Shown are actives, neighbours in structure and some others; about 3.4% of the full set was active somewhere.

SMILES | CHT PAM | CHT inh | ANO1 activ | VIM-2 inh | TMEM16A inh | IMP-1 inh | CHT act confirm | HEK293 MP dye
CN1CCN(NC(=O)/C=C/c2cccc([N+](=O)[O-])c2)CC1 | i | i | i | -3.9 | i | -4.7 | . | .
O=Cc1ccc(-c2nc3ccccc3s2)o1 | i | i | i | -1.3 | i | -2.1 | . | .
Cc1ccn2c(NC(=O)c3ccccc3)c(-c3ccccc3)nc2c1 | i | i | i | -2.7 | i | -0.7 | 30.5* | -48.3*
N=C(N)SCCc1cnc[nH]1 | i | i | i | . | i | . | . | .
Cc1ccc(C)c(NC(=O)COC(=O)CCC(=O)c2cccs2)c1 | i | i | i | -1.1 | i | -1.2 | . | .
C=CCNC(=S)NNC(=O)c1ccccc1OCC | i | i | i | -4.6 | i | -3.5 | . | .
Clc1ccc(/C=C/c2ncc[nH]2)c(Cl)c1 | i | i | i | -3.3 | i | -1.7 | . | .
CCOC(=O)c1cnc2ccc(C(=O)OC)cc2c1Nc1ccc(C(=O)O)cc1 | 8.88* | i | i | -3.0 | i | -2.3 | 63.1* | -63.2*
c1ccc(CN2CCN(c3nc(NCc4ccco4)c4ccccc4n3)CC2)cc1 | 6.44* | i | i | -2.0 | i | -1.8 | 25.8* | -52.8*
COc1ccc(NC(=O)C2CCN(c3nc(-c4ccc(OC)cc4)no3)CC2)cc1 | i | i | i | -2.9 | i | -5.0 | . | .
CCN1CCN(c2nc3c(C)cccn3c(=O)c2/C=C(\C#N)C(=O)NCCCOC)CC1 | 7.53* | i | i | 2.1 | i | -1.6 | 50.4* | -59.7*
O=C(NCC(c1ccco1)N1CCc2ccccc21)c1ccccc1Cl (configuration not stated) | 9.4* | i | i | . | i | . | 29* | i
CN(CC(=O)Nc1ccc(F)c(F)c1F)C(=O)/C=C/c1ccco1 | . | . | i | . | . | . | . | .
COc1ccc(CN(C)C(=O)[C@H](Cc2ccccc2)NC(=O)c2ccco2)c(OC)c1 | . | . | i | . | . | . | . | .
CC(NC(=O)c1cccc(S(=O)(=O)N2CCN(Cc3ccccc3)CC2)c1)c1ccc(Br)cc1 (configuration not stated) | i | i | i | -0.5 | i | -1.1 | . | .
O=[N+]([O-])c1cnc2nc(-c3ccncc3)nn2c1O | i | i | i | -5.3 | i | -4.0 | 43.7* | -44.8*
O=C1c2ccccc2C(=O)N1CCSc1nc2ccccc2c(=O)n1CCCN1CCOCC1 | i | i | i | -1.9 | i | -3.9 | . | .
N=C(N)SCCc1cccc(CCSC(=N)N)c1 | 9.04* | i | i | . | i | . | 42.6* | -45.5*
Cn1c(=O)n(C)c2cc([N+](=O)[O-])c(N3CCN(CCO)CC3)cc21 | 9.31* | i | i | -0.3 | i | -1.1 | 52.9* | -69.7*
COC(=O)c1ccccc1NC(=O)c1cc[n+](C)cc1 | i | i | i | . | i | . | 59.7* | -54.6*
COc1ccc(C(=O)c2cn[nH]c2-c2cc(C)ccc2O)cc1 | i | i | i | -1.6 | i | -1.8 | . | .
COc1cc2c(c(OC)c1OC)-c1ccc(OC)c(=O)cc1C(NC(=O)c1ccccc1)CC2 (configuration not stated) | . | . | i | . | . | . | . | .
Cc1onc(-c2ccccc2)c1C(=O)NCCCc1ccccc1 | . | . | i | . | . | . | . | .
Cc1cc(NCCCN(C)C)n2nc(-c3cccs3)cc2n1 | 13* | i | i | 5.8 | i | -4.3 | 38.8* | -88.9*
N#Cc1c(-n2cccc2/C=N/O)sc2c1CCCC2 | i | i | i | -0.6 | i | 0.3 | . | .
SMILES | CHT PAM | CHT inh | ANO1 activ | VIM-2 inh | TMEM16A inh | IMP-1 inh | CHT act confirm | HEK293 MP dye
CC1CCN(c2ccccc2NC(=O)c2ccc(F)cc2)CC1 | 9.34* | i | i | -2.0 | i | -3.8 | 22.9* | i
O=[N+]([O-])c1ccc(OC(F)F)c(/C=N/n2cnnc2)c1 | i | i | i | 0.6 | i | 1.3 | 21.4* | -24*
Cc1ccc(N=Cc2cc(Br)cc(Cl)c2O)cc1 | i | i | i | 0.3 | i | 0.2 | . | .
CNC(=O)NC(=O)CSc1nc2sccc2c(=O)n1-c1ccccc1 | i | i | i | -4.3 | i | -4.0 | . | .
CCOc1ccc(N(CC(=O)Nc2ccc(C)c(C)c2)S(C)(=O)=O)cc1 | i | i | i | 2.4 | i | 0.7 | . | .
O=C(NCCC(NS(=O)(=O)OCC(Cl)(Cl)Cl)c1ccccc1)C(F)(F)F (configuration not stated) | i | i | i | -0.6 | i | -3.3 | . | .
C=CCOc1ccc(CNn2c(C)n[nH]c2=S)cc1OC | i | i | i | -1.3 | i | -0.5 | . | .
Cc1c(NC(=O)C(C)OC(=O)c2cc(Cl)ccc2O)c(=O)n(-c2ccccc2)n1C (configuration not stated) | i | i | i | -1.6 | i | -2.3 | . | .
COc1ccc(OC)c(C(=O)c2c(C)oc3cc([N+](=O)[O-])c(O)c([N+](=O)[O-])c23)c1 | i | i | i | -2.6 | i | -3.6 | . | .
Cc1ccc(-c2cn(-c3ccc(OC(F)F)cc3)c3[n+]2CCCCC3)cc1 | i | i | i | -0.7 | i | -0.7 | 57.1* | i
CCc1ccc(NC(=O)CSc2nc3ccccc3c(=O)n2CCCN2CCC(C)CC2)cc1 | i | i | i | -3.3 | i | -2.7 | 17.2* | i
CCN(Cc1ccccc1)C(c1ccc(Cl)cc1)c1nnnn1C(C)(C)C (configuration not stated) | 7.19* | i | i | -3.5 | i | -0.7 | 31.6* | i
Cc1cc(=O)oc2c(C)c(OCC(=O)NC3CC(C)(C)NC(C)(C)C3)ccc12 | 8.16* | i | i | 5.5 | i | -2.1 | 46.8* | -54.2*
COc1ccc(CCNC(=O)C2CC(O)CN2S(=O)(=O)c2ccc(Cl)cc2)cc1OC (configuration not stated) | . | . | i | . | . | . | . | .
O=C(CCn1c(=S)oc2ccccc21)Nc1cc([N+](=O)[O-])ccc1F | i | i | i | 0.7 | i | -0.1 | . | .
Cc1ccccc1-n1nc(CSc2nc3ccccc3[nH]2)c(-c2ccccc2)c1N | i | i | i | -4.8 | i | -2.9 | 35.0* | i
CC(=O)c1ccc(N2CCN(C(=O)CCCn3c(=O)[nH]c4ccccc4c3=O)CC2)cc1 | i | i | i | -0.3 | i | 0.2 | . | .
CCCCCCCC[n+]1c(C)n(-c2ccccc2)c2ccc(NC(C)=O)cc21 | 10.1* | i | i | -1.2 | i | 1.8 | 78.2* | -32.7*
Cc1sc2nc3ccc(NCc4ccco4)nn3c(=O)c2c1C | 6.58* | i | i | 3.8 | i | 6.2* | 12.0* | -36.5*
CC[n+]1c(/C=C(\C)SC)sc2ccccc21 | 7.35* | i | i | 1.8 | i | -0.4 | 58.3* | -24.8*
